In brackets after ≈: the same amount, converted by molar mass.
Legend:
BT-549 = assay: Growth inhibition of human BT549 cells after 48 hrs by sulforhodamine B assay; format: functional; conditions: BT-549, 48 h
Procedure, shortened: (§1)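 Cells in RPMI 1640 with 5% FBS, plated at 5,000–40,000/well and grown 24 h. Time-zero plates fixed with TCA. Five drug concentrations, 48 h at 37 °C, 5% CO₂. Fixation with TCA (10% final for adherent lines; 16% final for suspension lines), staining with 0.4% SRB, reading at 515 nm. GI50 is the concentration giving a 50% reduction in net protein increase relative to time zero.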

MCF7 = assay: Growth inhibition of human MCF7 cells after 48 hrs by sulforhodamine B assay; format: functional; conditions: MCF7, 48 h; procedure, shortened: as §1
DU-145 = assay: Growth inhibition of human DU145 cells after 48 hrs by sulforhodamine B assay; format: functional; conditions: DU-145, 48 h; procedure, shortened: as §1
PC-3 = assay: Growth inhibition of human PC3 cells after 48 hrs by sulforhodamine B assay; format: functional; conditions: PC-3, 48 h; procedure, shortened: as §1
CAKI-1 = assay: Growth inhibition of human CAKI-1 cells after 48 hrs by sulforhodamine B assay; format: functional; conditions: CAKI-1, 48 h; procedure, shortened: as §1
A498 = assay: Growth inhibition of human A498 cells after 48 hrs by sulforhodamine B assay; format: functional; conditions: A498, 48 h; procedure, shortened: as §1
[1] = Growth inhibition of human NCI-ADR-RES cells after 48 hrs by sulforhodamine B assay; format: functional; procedure, shortened: as §1
OVCAR-3 = assay: Growth inhibition of human OVCAR3 cells after 48 hrs by sulforhodamine B assay; format: functional; conditions: OVCAR-3, 48 h; procedure, shortened: as §1
SK-MEL-5 = assay: Growth inhibition of human SK-MEL-5 cells after 48 hrs by sulforhodamine B assay; format: functional; conditions: SK-MEL-5, 48 h; procedure, shortened: as §1
MDA-MB-435 = assay: Growth inhibition of human MDA-MB-435 cells after 48 hrs by sulforhodamine B assay; format: functional; conditions: MDA-MB-435, 48 h; procedure, shortened: as §1
SF-539 = assay: Growth inhibition of human SF539 cells after 48 hrs by sulforhodamine B assay; format: functional; conditions: SF-539, 48 h; procedure, shortened: as §1
SNB-75 = assay: Growth inhibition of human SNB75 cells after 48 hrs by sulforhodamine B assay; format: functional; conditions: SNB-75, 48 h; procedure, shortened: as §1
HCT-15 = assay: Growth inhibition of human HCT15 cells after 48 hrs by sulforhodamine B assay; format: functional; conditions: HCT-15, 48 h; procedure, shortened: as §1
HT-29 = assay: Growth inhibition of human HT-29 cells after 48 hrs by sulforhodamine B assay; format: functional; conditions: HT-29, 48 h; procedure, shortened: as §1
NCI-H460 [2] = assay: Growth inhibition of human NCI-H460 cells after 48 hrs by sulforhodamine B assay; format: functional; conditions: NCI-H460, 48 h; procedure, shortened: as §1
A549 = assay: Growth inhibition of human A549 cells after 48 hrs by sulforhodamine B assay; format: functional; conditions: A549, 48 h; procedure, shortened: as §1
SR = assay: Growth inhibition of human SR cells after 48 hrs by sulforhodamine B assay; format: functional; procedure, shortened: as §1
RPMI-8226 = assay: Growth inhibition of human RPMI8226 cells after 48 hrs by sulforhodamine B assay; format: functional; conditions: RPMI-8226, 48 h; procedure, shortened: as §1
NCI-H460 [3] = assay: Cytotoxicity against human NCI-H460 cells assessed as inhibition of cell viability by MTT assay; format: functional, cell-based
Procedure, shortened: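 NCI-H460 cells in RPMI 1640 with 10% FBS and 2 mM glutamine at 37 °C, 5% CO₂. Seeded at 10,000 cells/well for 12 h, then dosed in 1% FBS medium (DMSO below 0.1% final). MTT (10 µL of 5 mg/mL) for 4 h, formazan dissolved in DMSO for 45 min, absorbance at 562 nm. Triplicate wells, at least three runs (N = 9).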

[4] = Antibacterial activity against Bacillus subtilis JH642 containing trpC2 pheA1 assessed as growth inhibition after 16 hrs by broth dilution method; format: functional, Bacillus subtilis subsp. subtilis str. JH642
Procedure, shortened: (§2)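 Strains grown overnight in LB, diluted 10-fold, shaken at 37 °C for 45 min–1 h (~10⁸ CFU/mL), then diluted ~1000-fold to ~10⁵ CFU/mL. Broth dilution in LB: 20 mM DMSO stocks, 1:2 serial dilutions giving seven concentrations, inoculum added 1:1. OD600 read with shaking.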

Escherichia coli [5] = assay: Antibacterial activity against Escherichia coli K-12 BAS901 harboring genetically modified imp-4213, zab4292::Tn5 assessed as growth inhibition after 16 hrs by broth dilution method; format: functional; conditions: K-12 BAS901, 16 h
Procedure, shortened: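 Kanamycin-resistant strain grown overnight in LB with kanamycin 50 µg/mL, diluted 10-fold, then shaken at 37 °C for 45 min–1 h (~10⁸ CFU/mL). Diluted ~1000-fold to 10⁵ CFU/mL in LB. DMSO stocks (20 mM) prepared as 4X working solutions in LB. Seven 1:2 serial dilutions mixed with equal-volume inoculum. OD600 read with shaking.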

Escherichia coli [6] = assay: Antibacterial activity against Escherichia coli K-12 MG1655 assessed as growth inhibition after 16 hrs by broth dilution method; format: functional; conditions: K-12 substr. MG1655, 16 h; procedure, shortened: as §2

Compound: CCCCCCCCCCCCO[C@@H]1O[C@@H](C)[C@H](O[C@@H]2O[C@@H](C)[C@H](OC(C)=O)[C@@H](O[C@@H]3O[C@@H](C)[C@H](OC(C)=O)[C@@H](O)[C@H]3OC(C)=O)[C@H]2O)[C@@H](O)[C@H]1O
- GI50 (BT-549): 7.9 µM
- GI50 (MCF7): 4.84 µM
- GI50 (DU-145): 7.94 µM
- GI50 (PC-3): 2.37 µM
- GI50 (CAKI-1): 8.78 µM
- GI50 (A498): 6.73 µM
- GI50 [1]: 9.29 µM
- GI50 (OVCAR-3): 5.91 µM
- GI50 (SK-MEL-5): 6.21 µM
- GI50 (MDA-MB-435): 7.68 µM
- GI50 (SF-539): 7.11 µM
- GI50 (SNB-75): 3.42 µM
- GI50 (HCT-15): 8.39 µM
- GI50 (HT-29): 4.35 µM
- GI50 (NCI-H460 [2]): 6.32 µM
- GI50 (A549): 6.69 µM
- GI50 (SR): 3.2 µM
- GI50 (RPMI-8226): 4.12 µM
- IC50 (NCI-H460 [3]): 90.9 µM
- MIC [4]: 32 µM (≈ 24 µg/mL)
- MIC (Escherichia coli [5]): > 64 µM
- MIC (Escherichia coli [6]): > 64 µM

Compound: CCCCCCCCCCCCO[C@@H]1O[C@@H](C)[C@H](O[C@@H]2O[C@@H](C)[C@H](OC(C)=O)[C@@H](O[C@@H]3O[C@@H](C)[C@H](O)[C@@H](O[C@@H]4O[C@@H](C)[C@H](OC(C)=O)[C@@H](OC(C)=O)[C@H]4OC(C)=O)[C@H]3OC(C)=O)[C@H]2O)[C@@H](O)[C@H]1O
- GI50 (BT-549): 0.88 µM
- GI50 (MCF7): 0.94 µM
- GI50 (DU-145): 0.79 µM
- GI50 (PC-3): 0.75 µM
- GI50 (CAKI-1): 0.6 µM
- GI50 (A498): 0.02 µM
- GI50 [1]: 2.24 µM
- GI50 (OVCAR-3): 0.8 µM
- GI50 (SK-MEL-5): 0.82 µM
- GI50 (MDA-MB-435): 0.84 µM
- GI50 (SF-539): 0.91 µM
- GI50 (SNB-75): 0.62 µM
- GI50 (HCT-15): 1.52 µM
- GI50 (HT-29): 0.91 µM
- GI50 (NCI-H460 [2]): 0.96 µM
- GI50 (A549): 0.97 µM
- GI50 (SR): 0.85 µM
- GI50 (RPMI-8226): 0.92 µM
- IC50 (NCI-H460 [3]): 9.8 µM
- MIC [4]: > 64 µM
- MIC (Escherichia coli [5]): > 64 µM
- MIC (Escherichia coli [6]): > 64 µM

Compound: CCCCCCCCCCCCO[C@@H]1O[C@@H](C)[C@H](O[C@@H]2O[C@@H](C)[C@H](OC(C)=O)[C@@H](O[C@@H]3O[C@@H](C)[C@H](OC(C)=O)[C@@H](O[C@@H]4O[C@@H](C)[C@H](OC(C)=O)[C@@H](O)[C@H]4OC(C)=O)[C@H]3OC(C)=O)[C@H]2O)[C@@H](O)[C@H]1O
- GI50 (BT-549): 0.94 µM
- GI50 (MCF7): 0.87 µM
- GI50 (DU-145): 0.8 µM
- GI50 (PC-3): 0.82 µM
- GI50 (CAKI-1): 1.42 µM
- GI50 (A498): 0.73 µM
- GI50 [1]: 3.38 µM
- GI50 (OVCAR-3): 0.77 µM
- GI50 (SK-MEL-5): 0.74 µM
- GI50 (MDA-MB-435): 0.83 µM
- GI50 (SF-539): 0.83 µM
- GI50 (SNB-75): 0.5 µM
- GI50 (HCT-15): 1.01 µM
- GI50 (HT-29): 0.97 µM
- GI50 (NCI-H460 [2]): 0.94 µM
- GI50 (A549): 1.18 µM
- GI50 (SR): 0.86 µM
- GI50 (RPMI-8226): 0.96 µM
- IC50 (NCI-H460 [3]): 7.5 µM
- MIC [4]: 4 µM (≈ 3.92 µg/mL)
- MIC (Escherichia coli [5]): > 64 µM
- MIC (Escherichia coli [6]): > 64 µM

Compound: CCCCCCCCCCCCO[C@@H]1O[C@@H](C)[C@H](O[C@@H]2O[C@@H](C)[C@H](OC(C)=O)[C@@H](O[C@@H]3O[C@@H](C)[C@H](OC(C)=O)[C@@H](O[C@@H]4O[C@@H](C)[C@H](O)[C@@H](O)[C@H]4OC(C)=O)[C@H]3OC(C)=O)[C@H]2O)[C@@H](O)[C@H]1O
- GI50 (BT-549): 8.39 µM
- GI50 (MCF7): 5.29 µM
- GI50 (DU-145): 7.47 µM
- GI50 (PC-3): 6.55 µM
- GI50 (CAKI-1): 9.24 µM
- GI50 (A498): 5.64 µM
- GI50 [1]: 8.9 µM
- GI50 (OVCAR-3): 6.07 µM
- GI50 (SK-MEL-5): 6.27 µM
- GI50 (MDA-MB-435): 7.25 µM
- GI50 (SF-539): 7.17 µM
- GI50 (SNB-75): 2.18 µM
- GI50 (HCT-15): 8.33 µM
- GI50 (HT-29): 8.13 µM
- GI50 (NCI-H460 [2]): 8.43 µM
- GI50 (A549): 8.18 µM
- GI50 (SR): 3.83 µM
- GI50 (RPMI-8226): 2.84 µM
- IC50 (NCI-H460 [3]): 12.8 µM
- MIC [4]: 8 µM (≈ 7.51 µg/mL)
- MIC (Escherichia coli [5]): > 64 µM
- MIC (Escherichia coli [6]): > 64 µM

From ChEMBL document CHEMBL2203229, “Structure Activity Relationship Study of the Cleistriosides and Cleistetrosides for Antibacterial/Anticancer Activity” (ACS Med Chem Lett, 2012)
